Format in all cases: functional, cell-based
One test has as its system HepG2. Briefly: Cytotoxicity in human HepG2 cells assessed as reduction in cell viability incubated for 48 hrs by MTT assay. The following applies: HepG2, 48 h. Put shortly: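 MTT viability. Cells were seeded in 96-well plates overnight and exposed to a range of concentrations. MTT (5 mg/mL) was added for 4 h, formazan was dissolved in DMSO and absorbance read at 570 nm. Three independent experiments.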
A general note: Tetrazolium dyes change colour on reduction, which living cells bring about.

Test [1] deals with A549. Briefly: Cytotoxicity in human A549 cells assessed as reduction in cell viability incubated for 48 hrs by MTT assay. The conditions noted are these: A549, 48 h. Put shortly: (§1)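 MTT viability. U251 and NCI-H1299 were grown in DMEM, the other lines in RPMI 1640, each with 10% FBS, penicillin and streptomycin, at 37 °C in 5% CO2. Cells were seeded in 96-well plates overnight and exposed to a range of concentrations. MTT (5 mg/mL) was added for 4 h, formazan was dissolved in DMSO and absorbance read at 570 nm. Three independent experiments.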

The test system of the next test is MCF7. Briefly: Cytotoxicity in human MCF7 cells assessed as reduction in cell viability incubated for 48 hrs by MTT assay. The following applies: MCF7, 48 h. Put shortly:
as §1

The test system of another test is SW-620. Briefly: Cytotoxicity in human SW620 cells assessed as reduction in cell viability incubated for 48 hrs by MTT assay. The conditions noted are these: SW-620, 48 h. Put shortly:
as §1

For another test, the system named is KB. Briefly: Cytotoxicity in human KB cells assessed as reduction in cell viability incubated for 48 hrs by MTT assay. Put shortly: as §1
For another test, the system named is NCI-H1299. Briefly: Cytotoxicity in human NCI-H1299 cells assessed as reduction in cell viability incubated for 48 hrs by MTT assay. The conditions noted are these: NCI-H1299, 48 h. Put shortly:
as §1

The test system of the next test is U-251. Briefly: Cytotoxicity in human U251 cells assessed as reduction in cell viability incubated for 48 hrs by MTT assay. The following applies: U-251, 48 h. Put shortly: as §1
The test system of another test is SMMC-7721. Briefly: Cytotoxicity in human SMMC7721 cells assessed as reduction in cell viability incubated for 48 hrs by MTT assay. The following applies: SMMC-7721, 48 h. Put shortly:
as §1

A further test has as its system HT-29. Briefly: Cytotoxicity in human HT-29 cells assessed as reduction in cell viability incubated for 48 hrs by MTT assay. The following applies: HT-29, 48 h. Put shortly: as §1
Test [2] has as its system A549. Briefly: Induction of cytoplasmic vacuolization in human A549 cells.

Molecules are shown by their SMILES. Counter-ions that a name gives are not always drawn. Active and inactive are the calls of the source. The calls are words filed in the database; no cut-off is given here.

20 molecules from ChEMBL document CHEMBL4339251, “Prenylated Bibenzyls from the Chinese Liverwort Radula constricta and Their Mitochondria-Derived Paraptotic Cytotoxic Activities” (J Nat Prod, 2019) can be followed below.

Usually IC50 stands for the concentration needed to halve the response being measured.

In the case of `CC(C)=CCC[C@@]1(C)C=Cc2c(CCc3ccccc3)cc(O)cc2O1`, the IC50 in the test on HepG2 is 35 µM; in the test with A549 [1], more than 40 µM; in the test with MCF7, more than 40 µM; with SW-620, 18.5 µM; in the test on KB it was 28.1 µM; in the test with NCI-H1299 it was more than 40 µM. In addition, the 50% inhibitory concentration (IC50) with U-251 is 8.9 µM; in the test with SMMC-7721 it was 24.8 µM; with HT-29, more than 40 µM.
On to `CC1(C)[C@@H]2c3c(CCc4ccccc4)cc(O)cc3O[C@]3(C)CC[C@H]1[C@H]23`, for which the IC50 in the test on HepG2 stood at 13.1 µM; in the test with A549 [1], 9.8 µM; in the test on MCF7 it was 20 µM; in the test with SW-620, 10.4 µM; with KB, 16 µM; in the test on NCI-H1299 it was 7.5 µM. Besides, the results for the IC50 in the test on U-251, in the test on SMMC-7721 and in the test with HT-29 were 25.6 µM, 13.5 µM and more than 10 µM, respectively. Besides, in the test on A549 [2], the result was Active.
As for `COc1cccc2c1C(=O)c1c(O)c3c(c(O)c1C2=O)C[C@@](O)(C(=O)CO)C[C@@H]3O[C@H]1C[C@H](N)[C@H](O)[C@H](C)O1` [DOXORUBICIN HYDROCHLORIDE], the IC50 in the test with SW-620 is 1.2 µM; in the test on KB it was 3.2 µM; in the test with NCI-H1299 it was 0.8 µM; with U-251 it was 2.9 µM; in the test on SMMC-7721, 0.8 µM; in the test with HT-29 it was 3.8 µM.
As to `COc1cc(CCc2ccccc2)c2c(c1)OC(C)(C)CC2`, the IC50 in the test on HepG2, in the test with A549 [1], with MCF7, with SW-620, in the test with KB and in the test with NCI-H1299 was more than 40 µM throughout. The IC50 with U-251 is 26.1 µM; in the test on SMMC-7721, more than 40 µM; with HT-29, more than 40 µM.
With `CC1=CC(=O)c2c(O)cc(CCc3ccccc3O)cc2OC1`, the IC50 in the test with HepG2, in the test on A549 [1], in the test with MCF7, in the test on SW-620, in the test with KB and in the test on NCI-H1299 was more than 40 µM each time. Also, the IC50 with U-251, with SMMC-7721 and in the test on HT-29 was more than 40 µM in each case.
With `C=C(C)C(O)Cc1c(O)cc(CCc2ccccc2)c(C(=O)OC)c1O` (racemic), the half-inhibitory concentration (IC50) with HepG2 was 34.9 µM; in the test on A549 [1], 36.6 µM; with MCF7, 37.9 µM; in the test with SW-620 it was 22.2 µM; with KB, more than 40 µM; in the test on NCI-H1299, more than 40 µM. Besides, the figures for the concentration for half-maximal inhibition (IC50) in the test on U-251, with SMMC-7721 and in the test with HT-29 were 8.7 µM, 9 µM and 29.6 µM, respectively.
As for `CC(C)(O)[C@H]1CC[C@@]2(C)Oc3cc(O)cc(CCc4ccccc4)c3[C@@H]1[C@H]2O`, the IC50 in the test on HepG2, with A549 [1], in the test on MCF7, with SW-620, with KB and with NCI-H1299 was more than 40 µM throughout. Besides, the IC50 in the test with U-251, with SMMC-7721 and in the test on HT-29 was more than 40 µM each time.
Consider `CC(C)=CCCC(C)(O)CCc1c(O)cc(O)cc1CCc1ccccc1` (racemic), for which the half-inhibitory concentration (IC50) was more than 40 µM in the test with HepG2; more than 40 µM in the test on A549 [1]; more than 40 µM in the test with MCF7; more than 40 µM in the test on SW-620; 29.6 µM in the test on KB; more than 40 µM in the test on NCI-H1299. Besides, the values for the IC50 in the test on U-251, with SMMC-7721 and in the test on HT-29 were 36.7 µM, 38.7 µM and more than 40 µM, respectively.
Take `COC(=O)c1c(CCc2ccccc2)cc2c(c1O)CC(C(C)(C)O)O2` (racemic): the IC50 in the test on HepG2, in the test with A549 [1], in the test on MCF7, with SW-620, in the test on KB and in the test with NCI-H1299 was more than 40 µM in each case. Moreover, the concentration for half-maximal inhibition (IC50) in the test with U-251, in the test on SMMC-7721 and in the test on HT-29 was more than 40 µM each time.
Consider `O=C1C=Cc2c(O)cc(CCc3ccccc3O)cc2OC1`, for which the half-maximal inhibitory concentration (IC50) in the test with HepG2 is more than 40 µM; in the test on A549 [1], more than 40 µM; in the test on MCF7, 33.2 µM; in the test with SW-620, 13.8 µM; with KB, more than 40 µM; in the test with NCI-H1299, more than 40 µM. Also, the IC50 in the test with U-251 is 21.7 µM; in the test with SMMC-7721, 14.7 µM; in the test on HT-29 it was more than 40 µM.
With `COC(=O)c1c(CCc2ccccc2)cc(O)c2c1OC(C)(C)C(O)C2` (racemic), the IC50 in the test on HepG2, in the test on A549 [1], in the test with MCF7, in the test on SW-620, with KB and in the test on NCI-H1299 was more than 40 µM each time. The IC50 with U-251, with SMMC-7721 and with HT-29 was more than 40 µM in each case.
For the molecule `C=C(C)[C@H]1CC[C@@]2(C)Oc3cc(O)cc(CCc4ccccc4)c3[C@@H]1[C@H]2O`, the half-inhibitory concentration (IC50) was 31.6 µM in the test with HepG2; 28 µM in the test with A549 [1]; 37 µM with MCF7; 21.3 µM in the test with SW-620; 38 µM in the test with KB; more than 40 µM in the test on NCI-H1299. Moreover, the IC50 amounted to 14.6 µM with U-251, 28.4 µM in the test with SMMC-7721 and 35.3 µM in the test on HT-29.
In the case of `CC1=CCc2c(O)cc(CCc3ccccc3O)cc2OC1`, the IC50 in the test on HepG2 is 28.2 µM; in the test with A549 [1] it was 28.9 µM; in the test with MCF7, more than 40 µM; in the test with SW-620, more than 40 µM; with KB, more than 40 µM; in the test with NCI-H1299, more than 40 µM. Besides, the figures for the concentration for half-maximal inhibition (IC50) with U-251, with SMMC-7721 and in the test on HT-29 were 38.6 µM, 40 µM and 24.3 µM, respectively. Further, the outcome in the test with A549 [2] was Active.
In the case of `CC1(C)CCc2c(CCc3ccccc3)cc(O)cc2O1`, the half-maximal inhibitory concentration (IC50) in the test on HepG2, in the test on A549 [1], with MCF7, with SW-620, in the test on KB and in the test with NCI-H1299 was more than 40 µM each time. Besides, the IC50 in the test on U-251, in the test on SMMC-7721 and in the test with HT-29 was more than 40 µM in each case. In addition, the outcome in the test with A549 [2] was Active.
With `C=C(C)[C@@H](O)CC/C(C)=C/Cc1c(O)cc(O)cc1CCc1ccccc1`, the IC50 in the test on HepG2 was 22.2 µM; in the test on A549 [1], 25.5 µM; with MCF7 it was 28.9 µM; in the test on SW-620, 19.7 µM; with KB it was 17.2 µM; in the test on NCI-H1299, more than 40 µM. In addition, the figures for the IC50 in the test with U-251, in the test with SMMC-7721 and with HT-29 were more than 40 µM, 29.5 µM and 29 µM, respectively. The outcome with A549 [2] was Active.
`COC(=O)c1c(CCc2ccccc2)cc2c(c1O)CC(O)C(C)(C)O2` (racemic): the IC50 with HepG2, in the test with A549 [1], in the test on MCF7, in the test on SW-620, with KB and in the test on NCI-H1299 was more than 40 µM throughout. Besides, the IC50 in the test with U-251, in the test on SMMC-7721 and in the test on HT-29 was more than 40 µM in each case.
Consider `CC1=CCc2c(O)cc(CCc3ccccc3)cc2OC1`, for which the IC50 in the test on HepG2, in the test on A549 [1], with MCF7, with SW-620, in the test on KB and with NCI-H1299 was more than 40 µM in each case. In addition, the IC50 in the test on U-251, in the test on SMMC-7721 and in the test on HT-29 was more than 40 µM throughout.
With `CC(C)=CCC/C(C)=C/Cc1c(O)cc(O)cc1CCc1ccccc1`, the IC50 is 36 µM in the test with HepG2; more than 40 µM with A549 [1]; more than 40 µM with MCF7; 25.6 µM in the test with SW-620; 25.7 µM with KB; more than 40 µM in the test on NCI-H1299. For the same molecule, the figures for the half-maximal inhibitory concentration (IC50) in the test on U-251, in the test on SMMC-7721 and with HT-29 were 9.3 µM, 24.5 µM and more than 40 µM, respectively.
With `C=C(CCC=C(C)C)[C@H](O)Cc1c(O)cc(O)cc1CCc1ccccc1`, the IC50 is 20.4 µM with HepG2; 26 µM in the test with A549 [1]; 18.7 µM in the test with MCF7; 15.2 µM in the test on SW-620; 16.8 µM with KB; more than 40 µM with NCI-H1299. The results for the 50% inhibitory concentration (IC50) in the test with U-251, in the test with SMMC-7721 and in the test on HT-29 were 9.1 µM, 15.8 µM and 19.8 µM, respectively.
In the case of `CC(C)=CCCC1(C)Oc2cc(O)cc(CCc3ccccc3)c2CC1O` (racemic), the IC50 with HepG2, with A549 [1], with MCF7, with SW-620, with KB and in the test on NCI-H1299 was more than 40 µM in each case. For the same molecule, the half-inhibitory concentration (IC50) in the test on U-251, with SMMC-7721 and with HT-29 was more than 40 µM in each case.
